# From PubChem
# Jurkat tox 60K – cytotoxic compounds reducing Jurkat cell viability. Jurkat E6.1 viability, ATP luminescence, 48 h. inhibition, % at 4 µM. hit rate 1.2% among 56,000. AID 463;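 active = inhibition above the mean inhibition of all tested compounds plus 3 SD, cut at about 28% in these data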
# HUVEC prolif 384 – human endothelial cell proliferation inhibition. AID 648. viability, % at 10 µM (by protocol). HUVEC proliferation, CellTiter-Glo luminescence, 72 h; hits give low values. hit rate 1.1% among 86,000;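 active = viability at or below 30%; inactive = viability above 30%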;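 note: 100% = median luminescence of DMSO-only cell control wells on each plate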
# Ecoli WT expand – growth inhibitors of E. coli BW25113 wild type. growth inhibition, % at 100 µM. OD600 absorbance. hit rate 0.15% among 98,000;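 active = growth inhibition above about 50% at one test dose, limit read from the data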;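 note: growth measured after 20 h incubation at 37 °C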
# Ecoli tolC – growth inhibitors of E. coli BW25113 tolC mutant | OD615 | growth inhibition, % at 10 µM (by protocol) | hit rate 2.2% among 65,000;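 active = growth inhibition at or above a cutoff equal to the mean over every tested compound plus 3 SD, cut at about 60% in these data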;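 note: growth measured after 20 h incubation at 37 °C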
#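 Material: E. coli BW25113 ΔtolC::kan, tolC deletion mutant strain. Measure: percent growth inhibition. Schedule: 37 °C, 20 h exposure. Doses: single-point testing at 10 µM. Signal: A615 absorbance measurement. Buffer or medium: kanamycin-containing LB broth (50 µg/mL).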
# H69AR inhibit – blocks growth of human H69AR lung tumor cells. viability, % at 10 µM. hit rate 6% among 85,000. H69AR lung tumor viability, ATP luminescence, 72 h; hits give low values;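 active = viability at or below 40%; inactive = viability above 40%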;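 note: multidrug resistant small cell line overexpressing MRP-1 efflux transporter; 100% = mean luminescence of untreated control wells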
# Lung fibro prol – blocks proliferation of human lung fibroblasts. LL 47 human lung fibroblast viability, ATP luminescence; hits give low values. viability, % at 10 µM. hit rate 1.1% among 85,000. AID 719;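 active = viability at or below 50% in the single dose screen; inactive = viability above 50%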;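 note: compound exposure lasted 72 h before the ATP readout; 100% = median luminescence of untreated cell-only wells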
#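 material = human LL 47 lung fibroblast cells | dosing = compounds added from tenfold dosing solution, 0.1% DMSO final | timing = overnight cell rest, 72 h compound treatment at 37 °C | measured by = CellTiter-Glo luminescence measuring cellular ATP | evaluation = % viability versus median cells-only luminescence | control set = cell-only wells, no compound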
# The depositor's hits bear a star; · = not tested or not shown. In the library only some 6.4% were active in any assay of this set; here they are far more common.
SMILES,Jurkat tox 60K,HUVEC prolif 384,Ecoli WT expand,Ecoli tolC,H69AR inhibit,Lung fibro prol
Cc1ccc(C(=O)CSC2=C(C#N)C(c3ccco3)C3=C(CC(C)(C)CC3=O)N2)cc1 (configuration not stated),14,79,-7,29,70,86
Cc1cc(Cl)ccc1OCCCC(=O)NC1CCN(C)CC1,-5,107,10,-7,91,102
CC(=O)c1c(C)[nH]c(C(=O)NCc2ccccc2Cl)c1C,11,93,1,-1,95,100
Cc1cc(NC(=O)c2c(F)cccc2Cl)n(-c2nc3ccccc3[nH]2)n1,·,59,2,·,28*,79
O=C(c1ccco1)N1CCCC(c2nc(-c3ccc(S(=O)(=O)NCc4ccccc4)cc3)no2)C1 (configuration not stated),·,69,-21,24,·,84
COc1ccc(N/C(C)=C2/C(=O)C(=O)N(CCO)C2c2ccc(Br)cc2)cc1 (configuration not stated),-3,93,5,22,94,86
COc1ccc(OC)c(-c2cc(C(=O)N3CCc4ccccc4C3)no2)c1,-6,·,-19,69*,·,·
O=C(COc1ccc(Cl)cc1)Nc1nc(-c2cccs2)cs1,0,85,-10,69*,84,107
COC(=O)c1ccc(C(=O)OC)c(NC(=O)CN2CCN(c3ccccc3)CC2)c1,10,59,3,5,16*,56
C=CCNc1nc(N2CCCC2)nc2ccccc12,-1,91,17,33,61,90
O=C(OCc1cccs1)c1ccccc1NS(=O)(=O)c1ccc2c(c1)OCCO2,-5,107,-16,10,90,89
CC(C)CNC(=O)c1ccc(COc2ccc(Cl)cc2Cl)o1,·,94,13,·,64,92
S=c1[nH]ncn1/N=C/c1cccc(Oc2ccccc2)c1,·,81,2,·,1.7*,100
Cc1ccc(-c2noc(CCC(=O)NC3CCCc4ccccc43)n2)cc1 (configuration not stated),-1,88,-22,7,20*,105
O=C(N1CCN(c2ccccc2)CC1)C12CC3CC(CC(C3)C1)C2,-12,102,-2,11,84,106
Cc1csc(NC(=O)c2cccc(Cn3nc(C)c(Br)c3C)c2)n1,5,93,-1,73*,89,100
Cc1ccc(C(=O)CC2(O)C(=O)N(Cc3ccccc3Cl)c3ccccc32)o1 (configuration not stated),8,82,7,39,18*,89
CCOc1ccc2nc(NCCNC(=O)Nc3cccc(C)c3)c(C#N)cc2c1,0,48,-1,·,96,86
Cc1ccc(S(=O)(=O)C(C#N)c2nc3ccccc3nc2N2CC(C)OC(C)C2)cc1C (configuration not stated),-7,68,6,48,34*,98
CCOC(=O)C(C(=O)OCC)C(C(=O)OCC)N1CCOCC1 (configuration not stated),·,2.9*,14,·,0.7*,1.9*
CCCCCn1c(CN2CCN(c3cccc(Cl)c3)CC2)nc2c1c(=O)n(C)c(=O)n2C,4,81,·,62*,76,95
Cc1ccc(C2CC(c3ccccc3OC(F)F)Nc3ncnn32)cc1 (configuration not stated),-5,·,-1,26,·,·
CCOC(=O)N1CCC(NC(=O)CC(NS(=O)(=O)c2ccc(Cl)cc2)c2ccco2)CC1 (configuration not stated),-1,97,-3,24,73,98
CCOC(=O)c1c(C(F)(F)C(F)(F)C(F)(F)C(F)(F)F)n[nH]c1C,·,105,8,17,65,99
Cc1cc(N2CCN(Cc3ccccc3)CC2)n2nc(C)c(-c3ccccc3)c2n1,·,77,0,·,19*,92
SMILES,Jurkat tox 60K,HUVEC prolif 384,Ecoli WT expand,Ecoli tolC,H69AR inhibit,Lung fibro prol
CCN(CC)c1cc(C)c2cc(NC(=O)c3ccc(Br)o3)ccc2n1,·,28*,2,·,58,90
COC(=O)CSc1nc2cc(OC)ccc2cc1C#N,0,72,-3,20,75,89
CCn1ncc(C2=NOC(C(=O)NCc3ccc(OC)cc3)C2)c1C (configuration not stated),39*,64,-7,-5,21*,103
Cn1c(SCc2cc(=O)[nH]c3ccccc23)nnc1-c1ccc(Br)cc1,·,84,5,·,98,94
COC(=O)c1nn(-c2ccccc2)c(Sc2ccc(Cl)cc2)c1/C=N/O,·,·,-4,·,·,·
O=c1oc2c3c4c(cc2cc1-c1nc2ccccc2[nH]1)CCCN4CCC3,-3,56,·,14,1.5*,84
O=C(NC1CCS(=O)(=O)C1)c1c(NC(=O)C2COc3ccccc3O2)sc2c1CCCC2 (configuration not stated),·,85,0,3,23*,102
COc1ccc(C2SCCN2S(=O)(=O)c2ccc(F)cc2)cc1OC (configuration not stated),-1,98,-5,18,87,93
CCN(CC(=O)Nc1cc(C)nn1-c1nc(C)cc(C)n1)Cc1ccccc1,·,51,1,·,14*,73
COc1cc2c(cc1NC(=O)CCCN1C(=O)CCC1=O)oc1ccccc12,2,74,4,-1,81,99
CN1CCN(c2cc(-c3ccccc3)nc3cc(-c4ccc(F)cc4)nn23)CC1,·,·,-5,·,·,·
C/C=C/c1ccc(Oc2nnnn2-c2ccc(C(N)=O)cc2)c(OC)c1,7,100,-3,12,84,94
CCOc1ccccc1NC(=O)Cn1nnc(-c2ccc(OCC)c(OCC)c2)n1,-10,55,-3,9,3.5*,73
O=c1ccc(Oc2nc(N3CCCCC3)nc(N3CCCCC3)n2)n[nH]1,-4,84,7,-2,72,93
O=C(Nc1ccc2nc(-c3cccs3)[nH]c2c1)c1cccs1,-1,61,-3,20,39*,92
Cc1cccc(N2CC(c3nc4ccccc4n3C)CC2=O)c1C (configuration not stated),-4,96,·,100*,88,99
CC1=CC(C)(C)N2C(=O)C3(C(C#N)=C(N)Oc4cc(C)oc(=O)c43)c3cc(C)cc1c32 (configuration not stated),·,90,·,·,64,84
COc1ccc(/C=C/C(=O)NCC(=O)N/N=C/c2cc(Br)ccc2OC)cc1,·,72,5,·,56,93
Cc1cccc(S(=O)(=O)c2c(N)n(/N=C/c3cccnc3)c3nc4ccccc4nc23)c1,-5,76,-11,-12,33*,63
O=C(Nc1nc(-c2cccs2)cs1)c1cccc(S(=O)(=O)N2CCCCC2)c1,11,84,-9,28,65,76
COc1ccccc1-c1nnc(NC(=O)c2ccc(S(=O)(=O)N(C)C)cc2)o1,20,75,0,96*,102,77
CCOc1ccc(CCNC(=O)C2CCN(c3nnc(-n4cccc4)s3)CC2)cc1OCC,-2,98,-1,-2,40*,105
CC1CCCCN1S(=O)(=O)c1ccc(C(=O)Nc2nnc(-c3ccccc3Cl)o2)cc1 (configuration not stated),2,3.7*,4,100*,52,64
COCCNC(=O)c1cc2c(-c3ccc(Cl)cc3)nn(C)c2s1,-1,68,-2,18,67,74
